Source: ChEMBL document CHEMBL3272290, “Contragestational agents. 1. Steroidal O-aryloximes” (J Med Chem, 1977)
The source made the active and inactive calls. The rule behind the calls is not given here.

Experiments:
Rattus norvegicus [1] = test: Antifertility activity in Wistar rat assessed as inhibition of preimplantive gestation by measuring resorptions at 5 mg/kg, po administered in days 9 to 12 of pregnancy measured on day 21; format: functional; set-up: scale not given: the % may be the effect or the level left
Procedure, shortened: (§1)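 Groups of five pregnant female Wistar-derived rats dosed orally on days 9–12 of pregnancy, in sesame oil at 0.5 mL per 200 g body weight. Read-out was the percentage of resorptions.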

Rattus norvegicus [2] = test: Antifertility activity in Wistar rat assessed as inhibition of preimplantive gestation by measuring resorptions at 50 mg/kg, po administered in days 9 to 12 of pregnancy measured on day 21; format: functional; set-up: scale not given: the % may be the effect or the level left; procedure, shortened: as §1
Rattus norvegicus [3] = test: Antifertility activity in Wistar rat assessed as inhibition of preimplantive gestation by measuring resorptions at 2.5 mg/kg, po administered in days 9 to 12 of pregnancy measured on day 21; format: functional; set-up: scale not given: the % may be the effect or the level left; procedure, shortened: as §1
Rattus norvegicus [4] = test: Antifertility activity in Wistar rat assessed as inhibition of preimplantive gestation by measuring resorptions at 36 mg/kg, po administered in days 9 to 12 of pregnancy measured on day 21; format: functional; set-up: scale not given: the % may be the effect or the level left
Procedure, shortened: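 Given orally in sesame oil (0.5 mL per 200 g body weight) to groups of five female Wistar-derived rats on days 9–12 of pregnancy. Outcome scored as percent resorptions.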

Rattus norvegicus [5] = test: Antifertility activity in Wistar rat assessed as inhibition of preimplantive gestation by measuring resorptions at 20 mg/kg, po administered in days 9 to 12 of pregnancy measured on day 21; format: functional; set-up: scale not given: the % may be the effect or the level left; procedure, shortened: as §1
Rattus norvegicus [6] = test: Androgenic activity in castrate immature Wistar rat at 2.5 mg/kg, po qd for 7 days relative to 17-methyl-testosterone; format: functional
Procedure, shortened: (§2)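 Castrated immature rats dosed orally once a day for 7 days, in sesame oil at 0.2 mL per dose. Read-out was ventral prostate weight. Potency is expressed relative to 17-methyltestosterone. MED is the smallest tested dose giving a significant rise in ventral prostate weight.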

Rattus norvegicus [7] = test: Androgenic activity in po dosed castrate immature Wistar rat assessed as dose required to produce significant increase in ventral prostate weight administered qd for 7 days; format: functional; conditions: Prostate gland, 168 h, read-out: MED; procedure, shortened: as §2
Oryctolagus cuniculus [8] = test: Toxicity in rabbit assessed as adverse effect at 10 to 100 mg/kg; format: organism-based; set-up: dose 10-100 mg/kg; conditions: in vivo
Oryctolagus cuniculus [9] = test: Progestational activity in rabbit at 10 to 100 mg/kg; format: functional, organism-based
Rattus norvegicus [10] = test: Toxicity in rat assessed as adverse effect at 10 to 100 mg/kg; format: organism-based; set-up: dose 10-100 mg/kg; conditions: in vivo
Oryctolagus cuniculus [11] = test: Estrogenic activity in rabbit at 10 to 100 mg/kg; format: functional, organism-based
Oryctolagus cuniculus [12] = test: Antiprogestational activity in rabbit at 10 to 100 mg/kg; format: functional, organism-based
Rattus norvegicus [13] = test: Antiestrogenic activity in rat at 10 to 100 mg/kg; format: functional, organism-based
Rattus norvegicus [14] = test: Antifertility activity in Wistar rat assessed as inhibition of preimplantive gestation by measuring resorptions at 5 mg/kg, po administered in days 1 to 6 of pregnancy measured on day 21; format: functional, organism-based; set-up: dose 5 mg/kg
Oryctolagus cuniculus [15] = test: Antiandrogenic activity in rabbit at 10 to 100 mg/kg; format: functional, organism-based
Rattus norvegicus [16] = test: Antiprogestational activity in rat at 10 to 100 mg/kg; format: functional, organism-based
Oryctolagus cuniculus [17] = test: Androgenic activity in rabbit at 10 to 100 mg/kg; format: functional, organism-based
Rattus norvegicus [18] = test: Antifertility activity in Wistar rat assessed as inhibition of preimplantive gestation by measuring resorptions at 2.5 mg/kg, po administered in day 11 of pregnancy measured on day 21; format: functional, organism-based; set-up: dose 2.5 mg/kg
Rattus norvegicus [19] = test: Progestational activity in rat at 10 to 100 mg/kg; format: functional, organism-based
Oryctolagus cuniculus [20] = test: Antiestrogenic activity in rabbit at 10 to 100 mg/kg; format: functional, organism-based
Rattus norvegicus [21] = test: Antiandrogenic activity in rat at 10 to 100 mg/kg; format: functional, organism-based
Rattus norvegicus [22] = test: Estrogenic activity in rat at 10 to 100 mg/kg; format: functional, organism-based
Rattus norvegicus [23] = test: Androgenic activity in rat at 10 to 100 mg/kg; format: functional, organism-based
Rattus norvegicus [24] = test: Antifertility activity in Wistar rat assessed as inhibition of preimplantive gestation by measuring resorptions at 40 mg/kg, po administered in days 9 to 12 of pregnancy measured on day 21; format: functional; set-up: scale not given: the % may be the effect or the level left; procedure, shortened: as §1
Rattus norvegicus [25] = test: Androgenic activity in castrate immature Wistar rat at 10 mg/kg, po qd for 7 days relative to 17-methyl-testosterone; format: functional; procedure, shortened: as §2
Rattus norvegicus [26] = test: Antifertility activity in Wistar rat assessed as inhibition of preimplantive gestation by measuring resorptions at 10 mg/kg, po administered in days 9 to 12 of pregnancy measured on day 21; format: functional; set-up: scale not given: the % may be the effect or the level left; procedure, shortened: as §1

C[C@]12CC/C(=N\Oc3ccc([N+](=O)[O-])cc3)C[C@@H]1CC[C@@H]1[C@@H]2CC[C@]2(C)C(=O)CC[C@@H]12
Activity (Rattus norvegicus [1]): 100%

C[C@]12CC/C(=N\Oc3ccc([N+](=O)[O-])cc3C(F)(F)F)C[C@@H]1CC[C@@H]1[C@@H]2CC[C@]2(C)[C@@H](O)CC[C@@H]12
Activity (Rattus norvegicus [2]): 0%

C[C@]12CC/C(=N\Oc3ccc([N+](=O)[O-])cc3)C[C@@H]1CC[C@@H]1[C@@H]2CC[C@]2(C)[C@@H](O)CC[C@@H]12
Activity (Rattus norvegicus [3]): 100%

CC12CC[C@H]3[C@@H](CC[C@H]4C/C(=N/Oc5ccc([N+](=O)[O-])cc5)[C@H](Cl)C[C@@]43C)[C@@H]1CCC2=O (single isomer, unassigned)
Activity (Rattus norvegicus [3]): 100%

C[C@]12CC/C(=N\Oc3ccc([N+](=O)[O-])cc3)C[C@@H]1CC[C@@H]1[C@@H]2CC[C@]2(C)/C(=N/O)CC[C@@H]12
Activity (Rattus norvegicus [4]): 0%

C[C@]12CC[C@H]3[C@@H](CCC4=C/C(=N/Oc5ccc([N+](=O)[O-])cc5[N+](=O)[O-])C=C[C@@]43C)[C@@H]1CC[C@@H]2O
Activity (Rattus norvegicus [5]): 92.6%

C[C@]12C[C@@H](Br)/C(=N\Oc3ccc([N+](=O)[O-])cc3)C[C@@H]1CC[C@@H]1[C@@H]2CC[C@]2(C)C(=O)CC[C@@H]12
Activity (Rattus norvegicus [3]): 100%

CC(=O)O[C@H]1CC[C@H]2[C@@H]3CC[C@H]4C/C(=N/Oc5ccc([N+](=O)[O-])cc5)CC[C@]4(C)[C@H]3CC[C@]12C
Activity (Rattus norvegicus [6]): 2.5%
Activity (Rattus norvegicus [3]): 96.6%
minimal effective dose (Rattus norvegicus [7]): 30 mg/kg

C[C@]12C[C@@H](Cl)/C(=N\Oc3ccc([N+](=O)[O-])cc3)C[C@@H]1CC[C@@H]1[C@@H]2CC[C@]2(C)[C@@H](O)CC[C@@H]12
Activity (Rattus norvegicus [1]): 100%

C[C@]12CC[C@H]3[C@@H](CCC4=C/C(=N/Oc5ccc([N+](=O)[O-])cc5)CC[C@@H]43)[C@@H]1CC[C@@H]2O
Activity (Rattus norvegicus [5]): 63.9%

CC(=O)O[C@H]1CC[C@H]2[C@@H]3CC[C@H]4C/C(=N/Oc5ccc([N+](=O)[O-])cc5)[C@H](Cl)C[C@]4(C)[C@H]3CC[C@]12C [NISTERIME ACETATE]
Activity (Oryctolagus cuniculus [8]): Non-toxic
Activity (Oryctolagus cuniculus [9]): inactive
Activity (Rattus norvegicus [10]): Non-toxic
Activity (Oryctolagus cuniculus [11]): inactive
Activity (Oryctolagus cuniculus [12]): inactive
Activity (Rattus norvegicus [13]): inactive
inhibition (Rattus norvegicus [14]): Active
Activity (Oryctolagus cuniculus [15]): inactive
Activity (Rattus norvegicus [16]): inactive
Activity (Oryctolagus cuniculus [17]): inactive
inhibition (Rattus norvegicus [18]): Active
Activity (Rattus norvegicus [19]): inactive
Activity (Oryctolagus cuniculus [20]): inactive
Activity (Rattus norvegicus [21]): inactive
Activity (Rattus norvegicus [22]): inactive
Activity (Rattus norvegicus [3]): 100%
Activity (Rattus norvegicus [23]): inactive
minimal effective dose (Rattus norvegicus [7]): > 90 mg/kg

CCCCCCC(=O)O[C@H]1CC[C@H]2[C@@H]3CC[C@H]4C/C(=N/Oc5ccc([N+](=O)[O-])cc5)CC[C@]4(C)[C@H]3CC[C@]12C
Activity (Rattus norvegicus [1]): 100%

C[C@]12CC/C(=N\Oc3ccc([N+](=O)[O-])cc3)C[C@@H]1CC[C@@H]1[C@@H]2CC[C@]2(C)[C@@H](O[N+](=O)[O-])CC[C@@H]12
Activity (Rattus norvegicus [24]): 30.8%

C[C@]12CC[C@H]3[C@@H](CCC4=C/C(=N/Oc5ccc([N+](=O)[O-])cc5[N+](=O)[O-])CC[C@@]43C)[C@@H]1CC[C@@H]2O
Activity (Rattus norvegicus [25]): 80%
Activity (Rattus norvegicus [26]): 80.8%
minimal effective dose (Rattus norvegicus [7]): 1.5 mg/kg

C[C@]12CC/C(=N\Oc3ccc([N+](=O)[O-])cc3)C[C@@H]1CC[C@@H]1[C@@H]2CC[C@@]2(C)[C@H]1CC[C@]2(C)O
Activity (Rattus norvegicus [24]): 14.7%

C[C@]12CC[C@H]3[C@@H](CCC4=C/C(=N/Oc5ccccn5)CC[C@@H]43)[C@@H]1CC[C@@H]2O
Activity (Rattus norvegicus [5]): 100%

CC(=O)O[C@H]1CC[C@H]2[C@@H]3CCC4C/C(=N/Oc5ccc([N+](=O)[O-])cc5)C=C[C@]4(C)[C@H]3CC[C@]12C (stereo not given in full)
Activity (Rattus norvegicus [24]): 2%

C[C@]12CC[C@H]3[C@@H](CCC4=C/C(=N/Oc5ccc([N+](=O)[O-])cc5)C=C[C@@]43C)[C@@H]1CC[C@@H]2O
Activity (Rattus norvegicus [5]): 6%

C[C@]12CC/C(=N\Oc3ccccc3)C[C@@H]1CC[C@@H]1[C@@H]2CC[C@]2(C)[C@@H](O)CC[C@@H]12
Activity (Rattus norvegicus [24]): 1.9%

CC(=O)O[C@H]1CC[C@H]2[C@@H]3CC[C@H]4C/C(=N/Oc5ccc([N+](=O)[O-])cc5)[C@H](Br)C[C@]4(C)[C@H]3CC[C@]12C
Activity (Rattus norvegicus [3]): 100%

C[C@]12CC/C(=N\Oc3ccc([N+](=O)[O-])cc3[N+](=O)[O-])C[C@H]1CC[C@@H]1[C@@H]2CC[C@]2(C)[C@@H](O)CC[C@@H]12
Activity (Rattus norvegicus [24]): 5.4%

C[C@]12CC/C(=N\Oc3ccc([N+](=O)[O-])cc3[N+](=O)[O-])C=C1CC[C@@H]1[C@@H]2CC[C@@]2(C)[C@H]1CC[C@]2(C)O
Activity (Rattus norvegicus [5]): 2.2%

C[C@]12CC/C(=N\Oc3ccc([N+](=O)[O-])cc3[N+](=O)[O-])C[C@@H]1CC[C@@H]1[C@@H]2CC[C@]2(C)[C@@H](O)CC[C@@H]12
Activity (Rattus norvegicus [24]): 8.2%

C[C@]12CC/C(=N\Oc3ccccn3)C[C@@H]1CC[C@@H]1[C@@H]2CC[C@]2(C)[C@@H](O)CC[C@@H]12
Activity (Rattus norvegicus [24]): 0%

C[C@]12CC/C(=N\OCc3ccccc3)C[C@@H]1CC[C@@H]1[C@@H]2CC[C@]2(C)[C@@H](O)CC[C@@H]12
Activity (Rattus norvegicus [24]): 13.3%

C[C@]12CC[C@H]3[C@@H](CCC4=C/C(=N/Oc5ccc([N+](=O)[O-])cc5[N+](=O)[O-])CC[C@@H]43)[C@@H]1CC[C@@H]2O
Activity (Rattus norvegicus [5]): 100%

Cc1cc([N+](=O)[O-])ccc1O/N=C1\CC[C@@]2(C)[C@@H](CC[C@@H]3[C@@H]2CC[C@]2(C)[C@@H](O)CC[C@@H]32)C1
Activity (Rattus norvegicus [24]): 5.7%

C[C@@]12CCC[C@H]1[C@@H]1CC[C@H]3C/C(=N/Oc4ccc([N+](=O)[O-])cc4)CC[C@]3(C)[C@H]1CC2
Activity (Rattus norvegicus [24]): 0%

C[C@]12CC/C(=N\Oc3ccc([N+](=O)[O-])cn3)C[C@@H]1CC[C@@H]1[C@@H]2CC[C@]2(C)[C@@H](O)CC[C@@H]12
Activity (Rattus norvegicus [24]): 6%

C[C@]12CC[C@H]3[C@@H](CCC4=C/C(=N/Oc5ccc(C(F)(F)F)cc5)CC[C@@]43C)[C@@H]1CC[C@@H]2O
Activity (Rattus norvegicus [24]): 11.8%

C[C@]12CC[C@H]3[C@@H](CC[C@H]4C/C(=N/Oc5ccc([N+](=O)[O-])cc5)CC[C@@H]43)[C@@H]1CC[C@@H]2O
Activity (Rattus norvegicus [24]): 9.8%

Cc1cc(O/N=C2\CC[C@@]3(C)[C@@H](CC[C@@H]4[C@@H]3CC[C@]3(C)[C@@H](O)CC[C@@H]43)C2)ccc1[N+](=O)[O-]
Activity (Rattus norvegicus [24]): 13.1%

C[C@]12C[C@@H](Br)/C(=N\Oc3ccc([N+](=O)[O-])cc3)C[C@@H]1CC[C@@H]1[C@@H]2CC[C@]2(C)[C@@H](O)CC[C@@H]12
Activity (Rattus norvegicus [3]): 100%

C[C@]12CC[C@H]3[C@@H](CCC4=C/C(=N/Oc5ccccn5)CC[C@@]43C)[C@@H]1CC[C@@H]2O
Activity (Rattus norvegicus [24]): 75.9%
